Measurements taken from ChEMBL document CHEMBL4513216, “Probing the Open Global Health Chemical Diversity Library for Multistage-Active Starting Points for Next-Generation Antimalarials” (ACS Infect Dis, 2020).

Test: Toxicity liver stage against HepG2, at 10uM
Format: cell-based
Set-up: test concentration 10 uM, cell line HepG2-A16-CD81EGFP
Details: human, HepG2-A16-CD81EGFP cells; read-out: INHIBITION
Procedure, shortened: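 Uninfected HepG2-A16-CD81EGFP cells, 3 × 10^3 per well, 1536-well, plated on prespotted compound at 10 μM final, parasite-free screening media added to match infected plates; puromycin 10 μM positive, DMSO 0.5% negative; run in parallel with 48 h PbLuc assay at 37 °C, 5% CO2; viability by CellTiter-Glo luminescence, normalized to controls.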

SMILES | cytotoxicity at 10 µM [%]
CC/N=c1\nc(NCC)nc2n1C(O)(Nc1cccc(Cl)c1Cl)CS2 (stereo unspecified) | 14.1
O=C(c1cc(Br)ccc1-n1cnnn1)N1CCCC1 | -9.24
O=C(CCc1ccc2c(c1)CCO2)Nc1nnn[nH]1 | 0.301
Cc1nn(C)c(=O)c2nn(-c3ccc(Cl)cc3)c(C)c12 | -4.18
O=S(=O)(Cc1ccc(Br)cc1)NCCO | 6.73
CN(C)c1nccnc1C1CCN(C(=O)C2(C)CCCCN2C)CC1 (stereo unspecified) | 10
CC(C)c1nccn1-c1nccnc1C1CCCN1Cc1ccccc1 (stereo unspecified) | -0.943
Fc1cccc(CN2CCC(c3noc(-c4ccncc4)n3)CC2)c1F | -6.21
O=C1CCCN1CCN1CCCCC1Cn1cccn1 (stereo unspecified) | 12.9
CC(C)(C)NC(=O)Cn1nc(C2CC2)cc(C(F)(F)F)c1=O | -13.9
COCCN(CCC#N)S(=O)(=O)c1cc(F)cc(F)c1 | -3.32
COc1c(C)cnc(CSc2nnc(N)s2)c1C | 10.1
CCCc1nc(CN(C)CC2CCN(CCO)CC2)no1 | 2.64
COCc1ccc(CNC(=O)CN2CCc3ccccc32)cc1 | 6.68
Cc1cc(NS(=O)(=O)c2ccc(Cl)s2)ccc1-n1cccc1C(=O)O | 3.2
CC(C)c1ncc(C(=O)N2CCOCC2CC(=O)c2ccco2)s1 (stereo unspecified) | 5.08
CC(=O)N1Cc2ccccc2C[C@H]1C(=O)Nc1ccccn1 | -3.09
CN(Cc1nc(-c2cccnc2)no1)C(=O)c1cnc2n1CCCC2 | 6.32
CCN(CC)CCNC(=O)C(C)OCC(F)(F)F (stereo unspecified) | 4.23
Cc1cc(C(=O)N2CCOC(c3nc(C)n[nH]3)C2)[nH]n1 (stereo unspecified) | -11.7
CCc1nc(C)ncc1C(=O)N1CC(=O)N(C)c2ccccc21 | 6.62

SMILES | cytotoxicity at 10 µM [%]
CC(C)COC(C)C(=O)N1CCC(C)CC1 (stereo unspecified) | 2.95
COc1ccc(-c2ccc(C(=O)NS(C)(=O)=O)c(F)c2)c(F)c1 | 0.512
COc1ccc(-n2ccc(CNCc3ccc(OC)c(O)c3)n2)cc1 | 0.51
CCC1CN(C)c2ccccc2CN1C(=O)c1c[nH]c(=O)cc1C (stereo unspecified) | 16.1
O=C(O)c1c(Cl)ncn1-c1ccccc1 | -2.34
COCc1cc(N(Cc2ccsc2)C2CC2)n2ncnc2n1 | -3.75
Cc1cc2c(cc1NC(=O)NCC(C)C)OCO2 | 1.01
O=C(CCC(=O)c1cccs1)NC1(C(=O)NCC2CC2)CCCC1 | -10.6
CC(C)(C)c1cnc(CN2CCC(NC(=O)CC3CCCC3)CC2)o1 | -15.5
CN1CCOC(C(=O)N2CCCC(C)(C)CC2)C1 (stereo unspecified) | 6.67
CC(C)CN1C(=O)C2(CCCC2)NC1c1cn(C)c(=O)n(C)c1=O (stereo unspecified) | 2.8
Cc1ccc(C(=O)NCCCNS(C)(=O)=O)c(=O)[nH]1 | -15.3
CCC(CNC(=O)c1ccc(=O)[nH]n1)N1CCc2ccccc2C1 (stereo unspecified) | -7.9
CCS(=O)(=O)N1CCN(CC2CC2)c2ncccc2C1 | 7.97
O=C1COC2(COCCN(c3cnccn3)C2)CN1c1cccc(F)c1 (stereo unspecified) | -104
COC[C@@H]1CCC[C@@]12CN(C(=O)N(C)C)CCO2 | -102
O=C([C@@H]1CCCO1)N1CCn2c(Cn3cccn3)cnc2C1 | -70.1
Cc1ccoc1C(=O)N1CCn2cc(CN3CCCC3)nc2C1 | -79.6
CCOC(=O)C1(CCOC)CCN(Cc2nccn2CC)CC1 | 6.77
CC(C)NC(=O)N1CCCC(c2nnc(CN3CCOCC3)n2C)C1 (stereo unspecified) | -0.392
CC(c1ccccn1)N(C)Cc1ccc(-n2cncn2)cc1 (stereo unspecified) | 5.33

SMILES | cytotoxicity at 10 µM [%]
Cc1ccc(C2(O)CCN(C(=O)CCn3c(C)cccc3=O)CC2)nc1 | -9.02
COc1cccc(-c2cc(C(=O)NCCCn3cnnc3)[nH]n2)c1 | 3.45
CN1[C@H](CO)C[C@H](CNCc2ccc(CO)o2)[C@@H]1c1ccccc1F | -9.37
CCCS(=O)(=O)N1CCC2(CCC(=O)N(CCc3ccncc3)C2)CC1 | -11.7
COCCCN1CC2(CCN(Cc3ncc[nH]3)CC2)CC1=O | -2.89
Cc1cc(C)n(C2CCN(Cc3c(-c4cc(C)on4)nn(C)c3Cl)C2)n1 (stereo unspecified) | 3.84
NC(=O)COc1ccc(CN2CCC3(CC2)[C@H](O)C[C@@H]3O)cc1Cl | 3.76
c1ccc(CCCC2CN(Cc3ncc[nH]3)CCO2)cc1 (stereo unspecified) | -3.83
CCOC(=O)c1cccc(N2CCCC3(CCC(=O)N(C4CC4)C3)C2)n1 (stereo unspecified) | -1.38
CCCN1CCC(CC(=O)NCc2cc(O)ncn2)CC1 | 14.7
Cc1ccccc1C(CC(=O)NCc1n[nH]c(N)n1)c1ccccc1 (stereo unspecified) | 8.8
CC(C)[C@H](NC(=O)c1cccc(CCC(C)(C)O)c1)C(N)=O | -0.471
CC(=O)c1ccc(-c2cnn(CC(=O)Nc3cc(C)nn3C)c2)nc1 | -6.93
Cc1cc(N2CCCC3(CN(C)C(=O)O3)C2)c2cc3c(cc2n1)OCO3 (stereo unspecified) | -5.05
COc1cccc(OC2CN(C(=O)Cn3nc4ccccc4n3)C2)c1 | -6.98
C[C@@H]1CN(C(=O)CCc2nncn2C)CC[C@@]1(O)C1CCC1 | -6.65
COc1ccccc1CN(C)C(=O)CN1C(=O)OC[C@@H]1c1ccccc1 | -43.6
Nc1nc2c(c(N3CCCC(c4nnc5ccccn45)C3)n1)CCNC2 (stereo unspecified) | -3.57
CC(C)CC(O)C1CCN(C(=O)c2ccc(C(F)(F)F)nc2O)CC1 (stereo unspecified) | 2.5
OCc1csc(N2CCN(Cc3cccc(F)c3)CC2)n1 | -4.9
Nc1nccc(NCc2cc3n(n2)CCCN(C(=O)C2CCC2)C3)n1 | -6.49

SMILES | cytotoxicity at 10 µM [%]
CSCC[C@H](N)C(=O)NCc1cc2n(n1)CCCN(C(=O)C1CCC1)C2 | -12.9
COc1ccccc1CC(=O)N1CC[C@@]2(CCCO2)[C@@H](OC)C1 | 11.7
Cc1ccc(C(O)CNCc2c(C(C)C)nn(C)c2N(C)C)cc1 (stereo unspecified) | -11.8
COc1cccc(C(=O)Nc2cc(CC(C)C)nn2C)c1 | -9.42
CCn1c(C(=O)N2CCN(C(=O)COC)CC2)cc2ccccc21 | -6.59
O=C(NCCCn1cncn1)N1CCCC(N2CCCC2)C1 (stereo unspecified) | -2.66
N#Cc1cnn(-c2ccc(C(=O)Nc3ccccn3)cc2)c1N | -9.03
CCc1[nH]ncc1C(=O)N1CCCC(n2ccnc2C(C)C)C1 (stereo unspecified) | 2.43
Cc1nc(CNCC2CCCN2c2cccnn2)no1 (stereo unspecified) | -1.59
O[C@@H]1CN(Cc2ccc(F)cc2)CC[C@H]1NCc1ccccn1 | -2.83
CCN1C[C@H]2C3(CCN(C(=O)NC(C)C)CC3)CC[C@@]2(C(=O)N(C)C)C1 | -109
O=C(c1ccccn1)N1CCC2(CCCN(c3nncs3)C2)C1 (stereo unspecified) | -111
CN1CCC(N2CCC(C(=O)N(C)C)CC2)CC1 | -1.82
Cn1cc(C(=O)NCc2cncc3c2CCN(CC2CC2)C3)cn1 | -103
COC[C@H]1CC[C@@H]2[C@@H](CCN2Cc2ccccn2)O1 | -72.6
COCCN1CC[C@@H]2CN(Cc3nccn3C)C[C@@H]2C1 | -76.5
CCOCC(=O)N1C[C@H]2CC[C@@H](C1)N(Cc1ccccn1)C2=O | 10.9
N#Cc1cccc(C(=O)N2C[C@@H]3CC[C@H]2CN(C(=O)C2CCC2)C3)c1 | -2.5
